The results in this text go back to the EternaBench riboswitch data.

The subject of the data set is MS2 coat protein. In words: apparent Kd, MS2 coat protein; higher = weaker binding; RNA-MaP array; FMN 200 µM where present. The gist of the method:
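Two titrations, one without ligand and one with constant ligand, were run with SNAP-549-labelled MS2 coat protein from 0.7 or 1.5 nM, doubling to 3 µM. The targets were designs transcribed by stalled E. coli RNA polymerase on Illumina sequencing-chip clusters, in 100 mM Tris-HCl pH 7.5, 80 mM KCl, 4 mM MgCl2, BSA, DTT, yeast tRNA and Tween-20. The apparent Kd is the median of filtered per-cluster binding-curve fits, with green signal normalised to red-channel RNA signal and control-cluster median Fmax.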

Setting [1] is: designed as: ON switch for flavin mononucleotide, no ligand.
Setting [2] is: ligand present: flavin mononucleotide, designed as: ON switch for flavin mononucleotide.
Setting [3] is: designed as: OFF switch for flavin mononucleotide, no ligand.
The mark [4] stands for this setting: ligand present: flavin mononucleotide, designed as: OFF switch for flavin mononucleotide.

In the case of “GAGUGUGAAUAAGGAUAUAUGAGAGAGUGAGUAAUAGAAGGUAUACAAACAUGAGACAUGAGGAUCACCCAUGUAUCACCCAUG”, the “apparent Kd” value is 20.8 nM under setting [1] and 16.1 nM under setting [2].

For the sequence “GAUCUGUGGCUUUCGCUUUGUUCACAUGAGGAUCACCCAUGUAGAAGGUAGCGGUUGAAAUUCGCUGAGGAUAUACAUAGGUGC”, the “apparent Kd” value by setting is: under setting [3], 24.4 nM; under setting [4], 52.7 nM.

Take “GCCAGCUAUGUAGGAUAUGCGCGGCGAGCCUGUGCAGAAGGACAUGAGGAUCACCCAUGUGUUGCGGUCUGAGUACUGAUCGCC”: the “apparent Kd” value reads like this: under setting [3], 36.1 nM; under setting [4], 160 nM.

Take “UAUUCAUUCAGAGGAUAUUGUUUAUCUCUAUUUCAAGAAGGCUGAUUUUACUACUUACUUAUGAAACAUGAGGAUCACCCAUGU”: the “apparent Kd” value was 25.6 nM under setting [1] and 17.5 nM under setting [2].

For the sequence “AAUUAGUGUGUGAGGAUAUUGGUGGAAUGACAUAUUAAGAAGGCACAUGAGGAUCACCCAUGUGGGAUGUCACG”, the “apparent Kd” value is 10.9 nM under setting [3] and 13.6 nM under setting [4].

With “GGGUACAUCGGAGGAUAUCAUGUAAAUACAUGAGGAUCACCCAUGUAGAUGGAGACAUCGGAGAUUGAGAAGGCCGAUGUACCG”, the “apparent Kd” value runs as follows: under setting [1], 7.69 nM; under setting [2], 5.84 nM.

Consider “AGAUUCAUGGCCCGUUUGGGCCCACAUGAGGAUCACCCAUGUGAGGAUAUGACGUACCUGACUCGUCAGAAGGCGCAUGCGAAA”, for which the “apparent Kd” value under setting [3] came out at 7.45 nM and the “apparent Kd” value under setting [4] was determined as 16.7 nM.

Regarding “CAAAAUUGUGCAGGAUAUGCAGUUUGAUGGGCCUGUGGGAGAACAUGAGGAUCACCCAUGUGCUUGCAGAAGGGCACAAGCGAA”, the “apparent Kd” value reads like this: under setting [3], 103 nM; under setting [4], 419 nM.

As for “UUUAGUAUCUAGGAUAUCUAGUACAUAGUAUCUAGAGAAGGAGAUACAUGAGGAUCACCCAUGUUCUGUGUUCU”, the “apparent Kd” value is, setting by setting: under setting [3], 23.4 nM; under setting [4], 58.4 nM.

Turning to “GUGGAGGGUUGAGGAUAUUGAAUACAUAUGUUUAACAUGAGGAUCACCCAUGUGGGUUGCGGUAUCGAGAAGGUAAAUUGCUGG”, the “apparent Kd” value runs as follows: under setting [1], 97.2 nM; under setting [2], 109 nM.

In the case of “UCUUAACAUGAGGAUCACCCAUGUGAGGAUAUGAUGCAGCAGUGGUCUACGCUGUGCAUCAGAAGGUACAUGGG”, the “apparent Kd” value under setting [3] worked out at 23 nM and the “apparent Kd” value under setting [4] came to 20.1 nM.

As to “AGGAAACAUGAGGAUCACCCAUGUAAAGAAGGGUGAGGAUAUACAAAGAAAAGAAAGAAAGUAGAAGGCACAAAAG”, the “apparent Kd” value under setting [1] turned out to be 556 nM and the “apparent Kd” value under setting [2] stood at 635 nM.

As to “AUCAGCUCGUCAGGAUAUACGUCACUGCGUCAGCAGUGUGGUAAGAUCACAUGAGGAUCACCCAUGUAGAAGGGACAAGCUGAU”, the “apparent Kd” value under setting [3] worked out at 13.1 nM and the “apparent Kd” value under setting [4] turned out to be 270 nM.

Turning to “AGCUACGUUUCGUAGCAGCUAGGUGAGGAUAUCCUUUACAUGAGGAUCACCCAUGUUUAGCCAUGGGAGAAGGCGCCUAGAAAG”, the “apparent Kd” value runs as follows: under setting [1], 1090 nM; under setting [2], 113 nM.

In the case of “UUUAUAUAGUAAGGAUAUGUAUUAUGUUUAUCAACAGAAGGUACUGACAUGAGGAUCACCCAUGUUUUAGUGUGGGCAUGUAGU”, the “apparent Kd” value stood at 218 nM under setting [3] and 301 nM under setting [4].

Consider “GUCAGCUCGUGAGGAUAUACAACACUGCUUCGGCAGUGUAUUAAGAUCACAUGAGGAUCACCCAUGUAGAAGGCACGACCUGAU”, for which the “apparent Kd” value is, setting by setting: under setting [3], 14.1 nM; under setting [4], 257 nM.

Consider “AAAAUGGUACAGAAGGCGGAGCCCAACAUGAGGAUCACCCAUGUAUGGGUGUCGUCAGUAGUUACCGAGGAUAUGUAUCGGUAU”, for which the “apparent Kd” value reads like this: under setting [3], 6.42 nM; under setting [4], 7.1 nM.

Regarding “CACAAUCUAUCUGAGGAUAUCAUGAAAAAAACAUGAGGAUCACCCAUGUGCAGGAAAACUGCAUAUGAGAAGGCAGAUAGAUUGU”, the “apparent Kd” value runs as follows: under setting [1], 770 nM; under setting [2], 28.4 nM.

Consider “UGUAUUAACGGAGGAUAUCGAUAUCAAACAUGAGGAUCACCCAUGUUGAGGAUCACCCAUGUCCAUGAGAAGGCCGGCGUACUU”, for which the “apparent Kd” value was 36.2 nM under setting [1] and 29.4 nM under setting [2].

As to “AGCUGUGGCCGAGGAUAUCUAACAAUCCAAACCGAAAUAUAAUCGGACAUGAGGAUCACCCAUGUAGAGAAGGCGGUCUCAGCA”, the “apparent Kd” value under setting [3] worked out at 48.1 nM and the “apparent Kd” value under setting [4] came out at 65 nM.

On to “ACGUCUUAGUAGAAGGGACUUCGGCUGGUAAGCAUCAUCUCCUUCUCACAUGAGGAUCACCCAUGUCAGGAUAUACUAAGAGUC”, for which the “apparent Kd” value reads like this: under setting [3], 7.24 nM; under setting [4], 7.35 nM.

“GUAGCAAUCGGAGGAUAUUCAUUAAACAUGAGGAUCACCCAUGUAAAUUUGGGAGAAGGCCGAUUGCUACAAGAGCGAAAGCUC”: the “apparent Kd” value is, setting by setting: under setting [1], 22.9 nM; under setting [2], 6.1 nM.

On to “AGGAGAAAUGUAGGAUAUGGAUAUAUAUAUGGGCAAAGCGCAUAUAUAUAUCCAGAAGGACAUGAGGAUCACCCAUGUUUCCCU”, for which the “apparent Kd” value is, setting by setting: under setting [3], 11.8 nM; under setting [4], 13 nM.

On to “AUUAAUUAAUUAAUACAUGAGGAUCACCCAUGUAAUAAGAUCUAGGAUAUCAGCUCGUUUAGAGCUGAGAAGGAGAUCACAUGU”, for which the “apparent Kd” value is 42.6 nM under setting [1] and 37.2 nM under setting [2].

Turning to “ACUAGAUGAGGAUAUGCAUGUUUUCAUGUUCUUCUAGAUUAACAUGAGGAUCACCCAUGUAGAAGGCGUCUUUA”, the “apparent Kd” value runs as follows: under setting [3], 19.5 nM; under setting [4], 34.8 nM.

“AUAUUACGAGGAUAUCGUUUUUUUCACAUGAGGAUCACCCAUGUUAUCCAUGUUUCGUUUCGAGAAGGCGUAAGUU”: the “apparent Kd” value under setting [3] was 50.6 nM and the “apparent Kd” value under setting [4] is 36.1 nM.

For the sequence “GUUUGUUAUUAGAAGGUGCCAGCGAGAGCUGCAACAUGAGGAUCACCCAUGUGUCGGUGACGACGCAAGGAUAUGGUGGUGGAU”, the “apparent Kd” value came to 402 nM under setting [1] and 193 nM under setting [2].

As for “CAUGUCCUCACAGGAUAUGCUGGACUUUGUCCAGCAGAAGGGUGUUAACAUGAGGAUCACCCAUGUGGACAUGAUAUAUUUAAG”, the “apparent Kd” value stood at 757 nM under setting [1] and 66.2 nM under setting [2].

“UGAUCUUUUGUUAGGAUAUGCUGGGUUUUUUCUCAGCAGAAGGGACAUGAGGAUCACCCAUGUUCUCUCUUUUU”: the “apparent Kd” value by setting is: under setting [3], 9.49 nM; under setting [4], 11.6 nM.

Turning to “UCGUUUAUACAAGGAUAUCAAUUUUAGCUUAAUUCAACAUGAGGAUCACCCAUGUAACUAUGGAGUGAGAAGGUGUAAUGGCUU”, the “apparent Kd” value was found to be 522 nM under setting [1] and 222 nM under setting [2].

“GGACAUCCCACAGGAUAUGCUGGACUUUGUCCAGCAGAAGGGUGAAACACAUGAGGAUCACCCAUGUGGAUGUCCAUAUUUAAU”: the “apparent Kd” value by setting is: under setting [1], 180 nM; under setting [2], 694 nM.

For the sequence “UCAAAGAGAUCGAACGGGAGGCGUAAGGAUAUGCACAUGAGGAUCACCCAUGUCUACGAAAGUAGGCAGAAGGUACGCGGGAUU”, the “apparent Kd” value reads like this: under setting [1], 253 nM; under setting [2], 30.6 nM.

Regarding “UAUUAUGUCAGAGGAUAUAUAAAUAAAUUUAUAACAUGAGGAUCACCCAUGUACUUUAGUAUGAGGUAGAAGGUUGAUAAGAUA”, the “apparent Kd” value is, setting by setting: under setting [1], 45.4 nM; under setting [2], 26.8 nM.

Take “AAUAUGAGCUGGAAUAAACCUAAAACAUGAGGAUCACCCAUGUAGGAUAUCAGCACGAUAAGUGCUGAGAAGGACAACCAGCUC”: the “apparent Kd” value stood at 14.4 nM under setting [3] and 13.9 nM under setting [4].

In the case of “CGGUCGAUGUAAGGAUAUCGACUGGAUAACAGUCGAGAAGGUACAUGAGGAUCACCCAUGUAAACCUAUAAUAAAUAACGACCG”, the “apparent Kd” value is, setting by setting: under setting [3], 11.2 nM; under setting [4], 14.6 nM.

On to “AUAAUUAAUGCAGGAUAUCAGCACGUGUAGUGCUGAGAAGGGCACAUGAGGAUCACCCAUGUGAUCAAUUAAUAUUAAUAUUAU”, for which the “apparent Kd” value is, setting by setting: under setting [3], 61 nM; under setting [4], 275 nM.
